Measurements: ChEMBL document CHEMBL1124441, “Synthesis of congeners and prodrugs. 3. Water-soluble prodrugs of taxol with potent antitumor activity” (1989)

Legend:
B16 [1] = assay: Difference in body weight in grams between test and control animals at a dose of 44 mg/kg intraperitoneally; assay type: functional, Mus musculus; details: route intraperitoneal
Outline: (§1)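 B16 melanoma system: 10⁶ tumor cells inoculated ip on day 0. Drug given ip once daily for 9 days (Q01Dx09) starting day 1, dose as mg/kg body weight per injection. Read-out is the body-weight difference in grams, treated minus control animals. Early deaths, taken as toxicity, are scored on day 4.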

B16 [2] = assay: Percent of median lifetime of test animals divided by the median lifetime of control animals at a dose of 11 mg/kg intraperitoneally; assay type: functional, Mus musculus; details: route intraperitoneal
Outline: (§2)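 B16 melanoma inoculated ip (10⁶ cells) on day 0. Daily ip treatment for 9 days (Q01Dx09) begins day 1, dosed per injection in mg/kg. %T/C is the median lifespan of treated animals divided by that of tumored untreated controls, ×100. Cures are animals alive on the last test day. Toxic deaths are assessed on day 4.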

B16 [3] = assay: Antitumor activity in B16 Melanoma system animals is indicated by survivors on day 4 at a dose of 5.5 mg/kg intraperitoneally; assay type: functional, Mus musculus; details: route intraperitoneal
Outline: (§3)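 B16 melanoma, 10^6 cells inoculated ip on day 0. Ip treatment started day 1, schedule Q01Dx09 (one dose daily for 9 days). The score is live animals on day 4 over total animals; early deaths are taken as drug toxicity.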

B16 [4] = assay: Difference in body weight in grams between test and control animals at a dose of 22 mg/kg intraperitoneally; assay type: functional, Mus musculus; details: route intraperitoneal; outline: as §1
B16 [5] = assay: Percent of median lifetime of test animals divided by the median lifetime of control animals at a dose of 22 mg/kg intraperitoneally; assay type: functional, Mus musculus; details: route intraperitoneal; outline: as §2
B16 [6] = assay: Antitumor activity in B16 Melanoma system animals is indicated by survivors on day 4 at a dose of 2.75 mg/kg intraperitoneally; assay type: functional, Mus musculus; details: route intraperitoneal; outline: as §3
B16 [7] = assay: Percent of median lifetime of test animals divided by the median lifetime of control animals at a dose of 44 mg/kg intraperitoneally; assay type: functional, Mus musculus; details: route intraperitoneal; outline: as §2
B16 [8] = assay: Antitumor activity in B16 Melanoma system animals is indicated by survivors on day 4 at a dose of 44 mg/kg intraperitoneally; assay type: functional, Mus musculus; details: route intraperitoneal; outline: as §3
B16 [9] = assay: Antitumor activity in B16 Melanoma system animals is indicated by survivors on day 4 at a dose of 22 mg/kg intraperitoneally; assay type: functional, Mus musculus; details: route intraperitoneal; outline: as §3
B16 [10] = assay: Antitumor activity in B16 Melanoma system animals is indicated by survivors on day 4 at a dose of 11 mg/kg intraperitoneally; assay type: functional, Mus musculus; details: route intraperitoneal; outline: as §3
B16 [11] = assay: Percent of median lifetime of test animals divided by the median lifetime of control animals at a dose of 5.5 mg/kg intraperitoneally; assay type: functional, Mus musculus; details: route intraperitoneal; outline: as §2
B16 [12] = assay: Percent of median lifetime of test animals divided by the median lifetime of control animals at a dose of 2.75 mg/kg intraperitoneally; assay type: functional, Mus musculus; details: route intraperitoneal; outline: as §2
B16 [13] = assay: Antitumor activity in B16 Melanoma system animals is indicated by survivors on day 4 at a dose of 1.25 mg/kg intraperitoneally; assay type: functional, Mus musculus; details: route intraperitoneal; outline: as §3
B16 [14] = assay: Antitumor activity in B16 Melanoma system animals is indicated by survivors on day 4 at a dose of 2.5 mg/kg intraperitoneally; assay type: functional, Mus musculus; design: reference not given here; details: route intraperitoneal; outline: as §3
B16 [15] = assay: Difference in body weight in grams between test and control animals at a dose of 5 mg/kg intraperitoneally; assay type: functional, Mus musculus; details: route intraperitoneal; outline: as §1
B16 [16] = assay: Difference in body weight in grams between test and control animals at a dose of 1.25 mg/kg intraperitoneally; assay type: functional, Mus musculus; details: route intraperitoneal; outline: as §1
B16 [17] = assay: Percent of median lifetime of test animals divided by the median lifetime of control animals at a dose of 1.25 mg/kg intraperitoneally; assay type: functional, Mus musculus; details: route intraperitoneal; outline: as §2
B16 [18] = assay: Difference in body weight in grams between test and control animals at a dose of 10 mg/kg intraperitoneally; assay type: functional, Mus musculus; details: route intraperitoneal; outline: as §1
B16 [19] = assay: Percent of median lifetime of test animals divided by the median lifetime of control animals at a dose of 10 mg/kg intraperitoneally; assay type: functional, Mus musculus; details: route intraperitoneal; outline: as §2
B16 [20] = assay: Antitumor activity in B16 Melanoma system animals is indicated by survivors on day 4 at a dose of 5 mg/kg intraperitoneally; assay type: functional, Mus musculus; details: route intraperitoneal; outline: as §3
B16 [21] = assay: Percent of median lifetime of test animals divided by the median lifetime of control animals at a dose of 5 mg/kg intraperitoneally; assay type: functional, Mus musculus; details: route intraperitoneal; outline: as §2
B16 [22] = assay: Antitumor activity in B16 Melanoma system animals is indicated by survivors on day 4 intraperitoneally; details: Mus musculus, route intraperitoneal
B16 [23] = assay: Percent of median lifetime of test animals divided by the median lifetime of control animals at a dose of 2.5 mg/kg intraperitoneally; assay type: functional, Mus musculus; details: route intraperitoneal; outline: as §2
B16 [24] = assay: Antitumor activity in B16 Melanoma system animals is indicated by survivors on day 4 at a dose of 10 mg/kg intraperitoneally; assay type: functional, Mus musculus; design: reference not given here; details: route intraperitoneal; outline: as §3
B16 [25] = assay: Difference in body weight in grams between test and control animals at a dose of 20 mg/kg intraperitoneally; assay type: functional, Mus musculus; details: route intraperitoneal; outline: as §1
B16 [26] = assay: Difference in body weight in grams between test and control animals at a dose of 2.5 mg/kg intraperitoneally; assay type: functional, Mus musculus; details: route intraperitoneal; outline: as §1
B16 [27] = assay: Percent of median lifetime of test animals divided by the median lifetime of control animals at a dose of 20 mg/kg intraperitoneally; assay type: functional, Mus musculus; details: route intraperitoneal; outline: as §2
B16 [28] = assay: Difference in body weight in grams between test and control animals at a dose of 40 mg/kg intraperitoneally; assay type: functional, Mus musculus; details: route intraperitoneal; outline: as §1
B16 [29] = assay: Antitumor activity in B16 Melanoma system animals is indicated by survivors on day 4 at a dose of 20 mg/kg intraperitoneally; assay type: functional, Mus musculus; design: reference not given here; details: route intraperitoneal; outline: as §3
B16 [30] = assay: Antitumor activity in B16 Melanoma system animals is indicated by survivors on day 4 at a dose of 40 mg/kg intraperitoneally; assay type: functional, Mus musculus; details: route intraperitoneal; outline: as §3
B16 [31] = assay: Percent of median lifetime of test animals divided by the median lifetime of control animals at a dose of 40 mg/kg intraperitoneally; Toxic; assay type: functional, organism-based; design: dose 40 mg/kg; details: Mus musculus
Outline: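 B16 melanoma, 10^6 cells ip on day 0, ip treatment from day 1, Q01Dx09 (single dose daily for 9 days). %T/C is median lifetime of treated over untreated tumored controls, times 100. Early deaths are assessed on day 4 for toxicity. Cures are animals alive on the last test day.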

B16 [32] = assay: Percent of median lifetime of test animals divided by the median lifetime of control animals at a dose of 40 mg/kg intraperitoneally; assay type: functional, Mus musculus; details: route intraperitoneal; outline: as §2

Row | SMILES | Activity (B16 [13]) | Activity (B16 [14]) | Weight difference (B16 [15]) | Weight difference (B16 [16]) | T/C (B16 [17]) | Weight difference (B16 [18]) | T/C (B16 [19]) | Survivors on day 4 (B16 [20]) | T/C (B16 [21]) | T/C (B16 [23]) | Activity (B16 [24]) | Weight difference (B16 [25]) | Weight difference (B16 [26]) | T/C (B16 [27]) | Weight difference (B16 [28]) | Activity (B16 [29]) | Activity (B16 [30]) | further results
1 | CC(=O)OC1C(=O)[C@]2(C)[C@@H](OC(=O)CCC(=O)[O-])C[C@H]3OC[C@@]3(OC(C)=O)[C@H]2[C@H](OC(=O)c2ccccc2)[C@]2(O)CC(OC(=O)C(OC(=O)CCC(=O)[O-])C(NC(=O)c3ccccc3)c3ccccc3)C(C)=C1C2(C)C.[Na+].[Na+] (some centres not stated) | – | – | – | – | – | – | – | – | – | – | – | – | – | – | – | – | – | Weight difference (B16 [1]): 0 g; T/C (B16 [2]): 149%; Activity (B16 [3]): 10; Weight difference (B16 [4]): 0 g; T/C (B16 [5]): 109%; Activity (B16 [6]): 10; T/C (B16 [7]): 166%; Activity (B16 [8]): 10; Activity (B16 [9]): 10; Activity (B16 [10]): 10; T/C (B16 [11]): 114%; T/C (B16 [12]): 120%
2 | CC(=O)OC1C(=O)[C@]2(C)C(O)C[C@H]3OC[C@@]3(OC(C)=O)[C@H]2[C@H](OC(=O)c2ccccc2)[C@]2(O)CC(OC(=O)[C@@H]3OC(=O)N(C(=O)c4ccccc4)[C@H]3c3ccccc3)C(C)=C1C2(C)C (some centres not stated) | 10 | 10 | 0 g | -0.2 g | 94% | -0.1 g | 100% | 10 | 95% | 88% | 10 | -0.2 g | -0.3 g | 98% | – | – | – | Activity (B16 [22]): 10
3 | CC(=O)OC1C(=O)[C@@]2(C)[C@H]([C@H](OC(=O)c3ccccc3)[C@]3(O)CC(OC(=O)C(O)C(NC(=O)c4ccccc4)c4ccccc4)C(C)=C1C3(C)C)[C@]1(OC(C)=O)CO[C@@H]1C[C@@H]2O (some centres not stated) | – | – | -0.2 g | – | – | 0 g | 139% | 10 | 175% | – | 10 | 0 g | – | 96% | -1.2 g | 10 | 10 | T/C (B16 [31]): Toxic
4 | CC(=O)OC1C(=O)[C@@]2(C)[C@H]([C@H](OC(=O)c3ccccc3)[C@]3(O)CC(OC(=O)C(OC(=O)CCC(=O)[O-])C(NC(=O)c4ccccc4)c4ccccc4)C(C)=C1C3(C)C)[C@]1(OC(C)=O)CO[C@@H]1C[C@@H]2O.[Na+] (some centres not stated) | 10 | 10 | 0 g | 0.1 g | 111% | 0.6 g | 183% | 10 | 166% | 159% | 10 | -0.2 g | 0.4 g | 201% | 0.6 g | 10 | 10 | T/C (B16 [32]): 218%
